For one data set, the system named is AR protein. As to the kind of experiment: Western blot analysis of AR protein. It is filed as cell-based, human. The settings on record: LNCaP cells; for AR Protein (% of control): after 24 h of exposure to 1 µmol/L. On the technique in general: A western blot detects proteins with antibodies after separation by electrophoresis.
A further data set deals with VCaP. As to the kind of experiment: Clonogenic survival assay. It is filed as cell-based, human. The settings on record: loss of 50% clonogenic ability after 48 h exposure.
For a further data set, the system named is LNCaP. As to the kind of experiment: Clonogenic survival assay. It is filed as cell-based, human. The settings on record: for Killing ability LD50: loss of 50% clonogenic ability after 48 h exposure; for CC50: read-out: Cell death of LNCaP LC50.
Data set [1] relates to LNCaP cells. As to the kind of experiment: Intracellular free Ca+2. It is filed as cell-based, human. The settings on record: for Intracellular free calcium: 10 min after exposure to 1 µmol/L, starting concentration ~40 nmol/L.
For a further data set, the system named is LAPC-4. As to the kind of experiment: Clonogenic survival assay. It is filed as cell-based, human. The settings on record: loss of 50% clonogenic ability after 48 h exposure.
For data set [2] the following is noted: cited from earlier work.
The subject of the next data set is MDA-PC-2b. As to the kind of experiment: Clonogenic survival assay. It is filed as cell-based, human. The settings on record: loss of 50% clonogenic ability after 48 h exposure.
The test system of the next data set is CWR22Rv1. As to the kind of experiment: Clonogenic survival assay. It is filed as cell-based, human. The settings on record: loss of 50% clonogenic ability after 48 h exposure.
Data set [3] relates to IRE1-dependent XBP-1 processing. As to the kind of experiment: ER stress: IRE1-dependent XBP-1/venus processing, fluorescent cells. It is filed as cell-based, human.
Data set [4] concerns LNCaP cells. The settings on record: over the next 18 to 36 hours after return to baseline; cited from earlier work.
The test system of data set [5] is androgen ablation refractory human prostate cancer lines. Put plainly: Clonogenic survival assay, each of the five lines. It is filed as cell-based. The settings on record: LNCaP, LAPC-4, VCaP, MDA-PCa-2b, CWR22Rv1. In a few lines:
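Clonogenic survival of each prostate cancer line after 48 h exposure to a concentration series of test compound. LD₅₀ is the nmol/L concentration causing 50% loss of clonogenic ability.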

Data set [6] has as its target rabbit skeletal muscle SERCA pump (Oryctolagus cuniculus, UniProt P04191). As to the kind of experiment: SERCA pump activity inhibition. It is filed as biochemical.
Another data set concerns AR mRNA. As to the kind of experiment: AR mRNA by reverse transcription-PCR. It is filed as cell-based, human. The settings on record: LNCaP, LAPC-4 and CWR22Rv1 cells; 1 µmol/L TG, various times.
The test system of a further data set is total protein synthesis. As to the kind of experiment: Total protein synthesis, S35-methionine incorporation. It is filed as cell-based, human. The settings on record: LNCaP; at 24 hours post-TG exposure. In a few lines:
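LNCaP cells were treated for 6 or 24 h (1 µmol/L test compound) and labelled with S³⁵-methionine for 30 min before lysis. Incorporation was measured as TCA-precipitable counts and expressed per cell as percent of incorporation in exponentially growing untreated cells.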

For data set [7], the system named is LNCaP cells. Put plainly: Percentage of cells in cycle, Ki67 flow cytometry. It is filed as cell-based, human. The settings on record: TG exposure, untreated 91% ± 2%. For orientation: A flow cytometer gives signals particle by particle.
In data set [8] the test system is AR-specific protein synthesis. It is filed as cell-based, human. An outline of the steps: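 LNCaP cells exposed to 1 µmol/L test compound for 6 or 24 h, then pulsed with S³⁵-methionine for 30 min before lysis. AR was immunoprecipitated from an aliquot of the labelled total protein with N-20 anti-AR antibody and Protein-A agarose beads, then Western blotted. AR-associated radioactivity was captured on X-ray film and quantitated by imaging.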

Several values for one entry are separate records, joined by “and”; a condition that tells them apart may be missing. Equal values may be shown once. Read-outs that look alike come from different tables or passages of the source.

By IC50 is commonly meant the concentration that inhibits the measured activity by half.

rabbit skeletal muscle SERCA pump, sequence (P04191 1-994 isoform P04191-2): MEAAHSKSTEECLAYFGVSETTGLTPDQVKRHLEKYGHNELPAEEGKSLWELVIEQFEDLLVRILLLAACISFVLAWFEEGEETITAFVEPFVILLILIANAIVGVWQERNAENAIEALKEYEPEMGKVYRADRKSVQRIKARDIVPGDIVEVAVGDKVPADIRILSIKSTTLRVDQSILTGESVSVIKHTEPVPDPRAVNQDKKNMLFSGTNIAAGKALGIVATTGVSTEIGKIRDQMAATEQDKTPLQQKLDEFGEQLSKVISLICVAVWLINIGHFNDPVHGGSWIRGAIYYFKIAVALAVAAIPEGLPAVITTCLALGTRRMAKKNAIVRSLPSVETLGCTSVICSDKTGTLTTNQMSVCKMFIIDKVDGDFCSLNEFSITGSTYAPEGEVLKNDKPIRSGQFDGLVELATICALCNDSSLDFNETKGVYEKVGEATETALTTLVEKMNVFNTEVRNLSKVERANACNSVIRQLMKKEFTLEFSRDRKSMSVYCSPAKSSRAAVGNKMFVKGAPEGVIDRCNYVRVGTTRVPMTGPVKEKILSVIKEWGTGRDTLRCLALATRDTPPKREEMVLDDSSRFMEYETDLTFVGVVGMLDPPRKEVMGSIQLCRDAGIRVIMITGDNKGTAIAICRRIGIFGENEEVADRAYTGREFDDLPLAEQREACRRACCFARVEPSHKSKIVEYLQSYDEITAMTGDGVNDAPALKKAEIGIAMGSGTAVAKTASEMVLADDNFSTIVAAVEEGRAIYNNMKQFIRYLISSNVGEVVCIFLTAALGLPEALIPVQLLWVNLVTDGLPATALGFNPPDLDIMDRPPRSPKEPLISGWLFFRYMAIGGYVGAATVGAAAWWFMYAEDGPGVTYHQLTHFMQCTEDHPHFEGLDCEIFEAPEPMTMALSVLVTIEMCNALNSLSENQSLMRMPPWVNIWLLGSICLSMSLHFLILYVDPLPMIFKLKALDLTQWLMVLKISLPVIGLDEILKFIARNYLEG

`C/C=C(/C)C(=O)O[C@H]1C(C)=C2[C@H]([C@@H]1OC(=O)CCCCCCC)[C@@](C)(OC(C)=O)C[C@H](OC(=O)CCCCCCCCCCCN)[C@@]1(O)[C@H]2OC(=O)[C@@]1(C)O` [Analog 12ADT, 8-O-(12-dodecanyl)-8-O-debutanoyl TG]: the “AR Protein (% of control)” value in the data set on AR protein is 14 ± 3 % of control. In addition, the “Killing ability LD50” value with VCaP is given as 67 ± 25 nmol/L; in the data set with LNCaP (LNCaP), 55 ± 12 nmol/L; in the data set with LAPC-4 it was 80 ± 19 nmol/L; with MDA-PC-2b, 95 ± 35 nmol/L; in the data set with CWR22Rv1 it was 85 ± 27 nmol/L. The CC50 with LNCaP (after 48 h of exposure) was 55 ± 12 nM. For the same compound, in the data set on LNCaP cells [1], the Intracellular free calcium amounted to 369 ± 23 nmol/L. For the same compound, the “host toxicity on systemic administration” value in data set [2] is on record as “cannot be given systemically without host toxicity”.

With `C/C=C(/C)C(=O)O[C@H]1C(C)=C2[C@H]([C@@H]1OC(=O)CCCCCCC)[C@@](C)(OC(C)=O)C[C@H](OC(=O)CCCCCCCCCCCNC(=O)C[C@H](N)C(=O)O)[C@@]1(O)[C@H]2OC(=O)[C@@]1(C)O` [Analog D12ADT, asparty-12ADT], the “AR Protein (% of control)” value with AR protein is listed as 11 ± 6 % of control. Further, the “Killing ability LD50” value is on record as 70 ± 18 nmol/L in the data set with VCaP; 40 ± 12 nmol/L with LNCaP (LNCaP); 55 ± 9 nmol/L in the data set on LAPC-4; 51 ± 12 nmol/L in the data set on MDA-PC-2b; 39 ± 7 nmol/L in the data set with CWR22Rv1. Moreover, the CC50 in the data set with LNCaP (after 48 h of exposure) was 40 ± 12 nM. Besides, the Intracellular free calcium in the data set on LNCaP cells [1] turned out to be 385 ± 40 nmol/L.

As for `C/C=C(/C)C(=O)O[C@H]1C(C)=C2[C@H]([C@@H]1OC(=O)CCCCCCC)[C@@](C)(OC(C)=O)C[C@H](OC(=O)CCC)[C@@]1(O)[C@H]2OC(=O)[C@@]1(C)O` [TG, Thapsigargin, reference compound], in [3] (XBP-1/venus-transfected LNCaP and CWR22Rv1, 500 µmol/L TG, by 24 hours), the “percent of fluorescent (ER-stressed) cells” value is listed as > 80%. In addition, the “delayed sustained increase in Cai” value in the data set with LNCaP cells [4] is given as > 1 µmol/L. In addition, the “AR Protein (% of control)” value in the data set with AR protein was 10 ± 2 % of control. For the same compound, the “depletion of AR protein” value with AR protein (by 24 hours of TG exposure) worked out at 90%. In addition, the “Killing ability LD50” value was 20 ± 7 nmol/L in the data set with VCaP; 10 nmol/L and 10 ± 5 nmol/L in the data set with LNCaP (LNCaP); 25 ± 6 nmol/L with LAPC-4; 43 ± 12 nmol/L with MDA-PC-2b; 38 ± 9 nmol/L in the data set on CWR22Rv1. Besides, the “LD50 for each of the lines” value in data set [5] is on record as < 100 nmol/L. For the same compound, the CC50 in the data set with LNCaP (Homo sapiens, LNCaP, 48 h) worked out at 10 ± 5 nM. This compound also had an IC50 in data set [6] of 13 ± 2 nM. Also, in the data set on AR mRNA, the “change in AR mRNA” value is “no change”. The Intracellular free calcium with LNCaP cells [1] is given as 441 ± 35 nmol/L. Also, the “initial increase in Cai” value with LNCaP cells [1] (from ~40 nmol/L, within minutes) is recorded as > 300 nmol/L. Further, the “inhibition of general protein synthesis” value with total protein synthesis was > 60%. Moreover, the “host toxicity on systemic administration” value in data set [2] is on record as “cannot be given systemically without host toxicity”. The results for the “Ki67+ cells” value in the data set on LNCaP cells [7] (24 hours) and in the data set on LNCaP cells [7] (48 hours) were 25% ± 8% and > 10%, respectively. The “decrease in rate of AR-specific protein synthesis” value in [8] (LNCaP cells, 1 µmol/L TG) is listed as > 90%. Moreover, the “inhibition of AR-specific protein synthesis” value in data set [8] (LNCaP, at 24 hours post-TG exposure) is given as > 90%.

alanyl-12ADT [Analog A12ADT]: the “AR Protein (% of control)” value in the data set with AR protein is 15 ± 4 % of control. The “Killing ability LD50” value in the data set with VCaP was 23 ± 9 nmol/L; with LNCaP (LNCaP), 8 ± 4 nmol/L; in the data set on LAPC-4 it was 28 ± 7 nmol/L; with MDA-PC-2b, 40 ± 6 nmol/L; in the data set with CWR22Rv1, 38 ± 11 nmol/L. For the same compound, the CC50 in the data set with LNCaP (after 48 h of exposure) was 8 ± 4 nM. For the same compound, the Intracellular free calcium in the data set on LNCaP cells [1] amounted to 410 ± 45 nmol/L.

As to leucyl-12ADT [Analog L12ADT], the “cells with IRE1-dependent XBP-1 processing (flow cytometric GFP)” value in data set [3] (LNCaP, 500 nmol/L, within 24 h) is recorded as “all cells”. For the same compound, the “AR Protein (% of control)” value in the data set with AR protein is recorded as 8 ± 4 % of control. Further, the “Killing ability LD50” value in the data set on VCaP came to 25 ± 11 nmol/L; in the data set with LNCaP (LNCaP), 14 ± 8 nmol/L; with LAPC-4, 32 ± 9 nmol/L; in the data set on MDA-PC-2b it was 42 ± 5 nmol/L; with CWR22Rv1, 34 ± 16 nmol/L. Also, in the data set with LNCaP (after 48 h of exposure), the CC50 was 14 ± 8 nM. Besides, in the data set on LNCaP cells [1], the Intracellular free calcium was found to be 414 ± 44 nmol/L.
